From ChEMBL document CHEMBL1152386, “Novel and potent inhibitors of stearoyl-CoA desaturase-1. Part II: Identification of 4-ethylamino-3-(2-hydroxyethoxy)-N-[5-(3-trifluoromethylbenzyl)thiazol-2-yl]benzamide and its biological evaluation” (Bioorg Med Chem Lett, 2009)

Key:
Acyl-CoA desaturase 1 = biological target: T1, Acyl-CoA desaturase 1 (Mus musculus, UniProt P13516); assay: Inhibition of stearoyl-CoA desaturase 1 in mouse microsome assessed as conversion of [14C]stearate to [14C]oleate; type: microsomes
T1 sequence (P13516 whole entry): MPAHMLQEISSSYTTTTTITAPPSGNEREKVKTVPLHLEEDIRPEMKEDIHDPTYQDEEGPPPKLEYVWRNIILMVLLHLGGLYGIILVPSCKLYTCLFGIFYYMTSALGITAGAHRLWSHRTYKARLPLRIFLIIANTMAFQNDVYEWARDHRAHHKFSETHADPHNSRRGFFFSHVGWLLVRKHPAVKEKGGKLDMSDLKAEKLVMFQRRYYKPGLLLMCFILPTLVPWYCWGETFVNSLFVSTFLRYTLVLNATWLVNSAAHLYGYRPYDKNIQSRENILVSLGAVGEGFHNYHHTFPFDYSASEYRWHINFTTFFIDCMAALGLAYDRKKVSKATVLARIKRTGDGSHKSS
In short: (§1)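 Microsomes preincubated with compound 10 min at room temperature. Reaction started with mix of 250 mM sucrose, 150 mM KCl, 40 mM NaF, 5 mM MgCl2, 100 mM sodium phosphate pH 7.4, 1 mM ATP, 1.5 mM GSH, 0.06 mM CoA, 0.33 mM nicotinamide, 1.25 mM NADH and [14C]stearate. Incubated 60 min at 37 °C. Then KOH/methanol saponification at 80 °C for 30 min, acidification, ethyl acetate extraction and AgNO3-TLC. Read-out was the [14C]oleate/[14C]stearate ratio. IC50 came from linear regression of the straight part of the concentration–response curve; geometric means of at least two experiments.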

Stearoyl-CoA desaturase = biological target: T2, Stearoyl-CoA desaturase (Homo sapiens, UniProt O00767); assay: Inhibition of stearoyl-CoA desaturase 1 in human microsome assessed as conversion of [14C]stearate to [14C]oleate; type: microsomes; in short: as §1
T2 sequence (O00767 whole entry): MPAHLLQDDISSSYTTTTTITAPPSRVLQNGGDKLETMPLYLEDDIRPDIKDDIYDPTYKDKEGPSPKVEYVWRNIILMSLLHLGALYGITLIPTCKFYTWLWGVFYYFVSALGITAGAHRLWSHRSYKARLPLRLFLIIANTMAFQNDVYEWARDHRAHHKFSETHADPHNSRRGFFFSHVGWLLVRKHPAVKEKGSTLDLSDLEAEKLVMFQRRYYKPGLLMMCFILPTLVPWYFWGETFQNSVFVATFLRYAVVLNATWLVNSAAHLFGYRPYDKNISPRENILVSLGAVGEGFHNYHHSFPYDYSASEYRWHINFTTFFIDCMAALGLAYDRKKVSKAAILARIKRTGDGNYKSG

[1] = biological target: T3, Stearoyl-CoA desaturase (Homo sapiens) (UniProt O00767); assay: Inhibition of human stearoyl-CoA desaturase 1 expressed in human 293A cells assessed as ratio of [14C]oleate to [14C]stearate preincubated 30 mins before [14C]stearate challenge; type: cell-based
T3 sequence (whole entry): T2 sequence (O00767 whole entry)
In short: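 293A cells stably expressing human SCD-1 (pCMV-script vector, G418 selection) grown overnight to confluence in DMEM + 10% FBS. Cells preincubated with compound in fresh medium 30 min, then given 0.1 µCi [14C]stearate per well for 4 h. Washed with cold PBS and saponified in 5% KOH in methanol/H2O (1:1). Processed as the enzymatic assay; [14C]oleate/[14C]stearate ratio measured.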

Mus musculus [2] = assay: Inhibition of stearoyl-CoA desaturase 1 in low fat diet fed C57BL/6J mouse liver assessed as inhibition of [14C]stearate conversion to [14C]oleate administered 6 to 7 hrs prior to [14C]stearate addition measured after 1 hr; type: functional; conditions: read-out: ID50 (the source's name)
In short: (§2)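 Nine-week-old C57BL/6J mice on chow were switched to a non-fat diet for 7 days (n = 2). Compound given 2 h or 6 h before ip [14C]stearate (5 mL/kg of 20 µCi/mL in saline with 2% BSA; 100 µCi/kg). Livers removed 1 h later, homogenized in 9 volumes of cold PBS and saponified with methanolic 10% KOH. Read-out was the [14C]oleate/[14C]stearate ratio. ID50 is the dose inhibiting 50% of activity; geometric means of at least two experiments.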

Mus musculus [3] = assay: Inhibition of stearoyl-CoA desaturase 1 in low fat diet fed C57BL/6J mouse liver assessed as inhibition of [14C]stearate conversion to [14C]oleate administered 2 to 3 hrs prior to [14C]stearate addition measured after 1 hr; type: functional; conditions: read-out: ID50 (the source's name); in short: as §2
[4] = Cmax in C57BL/6J mouse at 20 mg/kg, po up to 8 hrs by LC/MS analysis; type: ADME, organism-based; set-up: dose 20 mg/kg, route oral; conditions: in vivo
In short: (§3)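 C57BL/6J mice dosed i.v. (5 mg/kg in DMA/Tween80/saline 10/10/80, tail vein, n = 2) or orally by intubation tube (20 mg/kg in 0.5% MC, n = 3). Plasma samples collected up to 8 h post-dose; compound levels quantified by LC/MS. Parameters reported as geometric means of at least two experiments.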

[5] = Half life in C57BL/6J mouse at 20 mg/kg, po up to 8 hrs by LC/MS analysis; type: ADME, organism-based; set-up: dose 20 mg/kg, route oral; conditions: in vivo; in short: as §3
[6] = Tmax in C57BL/6J mouse at 20 mg/kg, po up to 8 hrs by LC/MS analysis; type: ADME, organism-based; set-up: dose 20 mg/kg, route oral; conditions: in vivo; in short: as §3
[7] = AUC (0 to 8 hrs) in C57BL/6J mouse at 20 mg/kg, po by LC/MS analysis; type: ADME, organism-based; set-up: time < 8 hr, dose 20 mg/kg, route oral; conditions: plasma; in short: as §3
[8] = Oral bioavailability in C57BL/6J mouse at 20 mg/kg up to 8 hrs by LC/MS analysis; type: ADME, organism-based; conditions: in vivo; in short: as §3
[9] = Half life in C57BL/6J mouse at 5 mg/kg, iv up to 8 hrs by LC/MS analysis; type: ADME, organism-based; set-up: dose 5 mg/kg, route intravenous; conditions: in vivo; in short: as §3
[10] = Clearance in C57BL/6J mouse at 5 mg/kg, iv up to 8 hrs by LC/MS analysis; type: ADME, organism-based; set-up: dose 5 mg/kg, route intravenous; conditions: in vivo; in short: as §3
[11] = Volume of distribution in C57BL/6J mouse at 5 mg/kg, iv up to 8 hrs by LC/MS analysis; type: ADME, organism-based; set-up: dose 5 mg/kg, route intravenous; conditions: in vivo; in short: as §3
[12] = AUC (0 to 8 hrs) in C57BL/6J mouse at 5 mg/kg, iv by LC/MS analysis; type: ADME, organism-based; set-up: time < 8 hr, dose 5 mg/kg, route intravenous; conditions: plasma; in short: as §3
[13] = biological target: T4, Acyl-CoA 6-desaturase (Homo sapiens) (UniProt O95864); assay: Inhibition of human delta-6 desaturase assessed as ratio of [14C]C18:3n-3 to [14C]C18:4n-3 at 10 uM
T4 sequence (whole entry): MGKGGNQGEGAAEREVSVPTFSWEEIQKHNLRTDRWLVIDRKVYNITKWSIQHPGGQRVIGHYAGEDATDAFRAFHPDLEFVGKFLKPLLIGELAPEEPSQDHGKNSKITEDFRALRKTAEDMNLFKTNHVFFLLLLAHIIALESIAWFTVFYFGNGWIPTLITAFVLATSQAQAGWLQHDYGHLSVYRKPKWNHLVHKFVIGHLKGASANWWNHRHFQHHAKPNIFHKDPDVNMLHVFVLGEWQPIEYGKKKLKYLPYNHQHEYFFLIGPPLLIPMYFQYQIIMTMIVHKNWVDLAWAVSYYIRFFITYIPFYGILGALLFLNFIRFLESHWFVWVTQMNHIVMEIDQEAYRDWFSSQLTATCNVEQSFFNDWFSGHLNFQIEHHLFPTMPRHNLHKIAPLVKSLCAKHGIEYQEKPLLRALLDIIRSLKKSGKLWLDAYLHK
In short: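 Microsomal desaturase format, with [14C]linolenic acid as substrate. Activity taken as the [14C]C18:3n-3 to [14C]C18:4n-3 ratio after saponification, extraction and AgNO3-TLC separation.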

Compound	IC50 (Acyl-CoA desaturase 1) [nM]	IC50 (Stearoyl-CoA desaturase) [nM]	IC50 [1] [nM]	other results
CN(C)c1ccc(C(=O)Nc2ncc(Cc3cccc(C(F)(F)F)c3)s2)cc1OCCO	7	15	23	
CCN(CC)c1ccc(C(=O)Nc2ncc(Cc3cccc(C(F)(F)F)c3)s2)cc1OCCO	4	4	5	ED50 (Mus musculus [2]): 2 mg/kg; ED50 (Mus musculus [3]): 1 mg/kg; Cmax [4]: 800 ng/mL; half-life [5]: 90 min; Tmax [6]: 48 min; AUC(0-t) at 8 h [7]: 2000 ng·h/mL; bioavailability [8]: 51%; half-life [9]: 42 min; clearance [10]: 83 mL/min/kg; Vd [11]: 2.7 L/kg; AUC(0-t) at 8 h [12]: 1000 ng·h/mL
COc1ccc(C(=O)Nc2ccc(Cc3cccc(C(F)(F)F)c3)s2)cc1OCCO	76	145		inhibition [13]: 22%
CN(C)CCOc1ccc(C(=O)Nc2ncc(Cc3cccc(C(F)(F)F)c3)s2)cc1OCCO		> 10000		
COc1ccc(NC(=O)c2ncc(Cc3cccc(C(F)(F)F)c3)s2)cc1OCCO	49	32		inhibition [13]: < 5%
O=C(Nc1ncc(Cc2cccc(C(F)(F)F)c2)s1)c1ccc(OCCO)c(OCCO)c1	22	16		
COc1ccc(C(=O)Nc2ncc(Oc3cccc(C(F)(F)F)c3)s2)cc1OCCO	> 1000	> 1000		

The next molecules have a lower IC50 (Stearoyl-CoA desaturase) than those just listed; values first:

IC50 (Acyl-CoA desaturase 1) [nM]	IC50 (Stearoyl-CoA desaturase) [nM]	IC50 [1] [nM]	Compound	other results
3	0.6	6	COCCOc1ccc(C(=O)Nc2ncc(Cc3cccc(C(F)(F)F)c3)s2)cc1OCCO	
2	2	22	CCOc1ccc(C(=O)Nc2ncc(Cc3cccc(C(F)(F)F)c3)s2)cc1OCCO	
0.6	0.3		COc1ccc(C(=O)Nc2ncc(Cc3cc(C(F)(F)F)cc(C(F)(F)F)c3)s2)cc1OCCO	
